# Screening data from PubChem.
# GRIN3A LBD mod – modulators (binders) of human NR3A ligand-binding domain; NR3A LBD differential scanning fluorimetry, Tm shift; 0% = protein alone, 100% = glycine-bound protein; 340,000 compounds, 2.5% hits; Tm shift relative to glycine control, % at 25 µM;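 active = melting temperature shift of at least 10% of the positive control shift, at one fixed dose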
# MPTP block – inhibitors of mitochondrial permeability transition pore; isolated mouse mitochondria, Ca2+ swelling absorbance, 30 min; inhibition, % at 10 µM; 360,000 compounds, 1.4% hits; AID 602449;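 active = inhibition of 50% or more, scaled per plate between neutral and stimulator controls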
# procasp3 activ – procaspase-3 (human) activation; P42574; recombinant procaspase-3 D3A, Ac-DEVD-pNA absorbance 405 nm; activation, % at 8.5 µM; 330,000 compounds, 0.11% hits; AID 463141;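 active = activation above the mean of all tested compounds plus 3 SD, cut at about 21% in these data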
# Target sequence (P42574 whole entry D9A/D28A/D175A): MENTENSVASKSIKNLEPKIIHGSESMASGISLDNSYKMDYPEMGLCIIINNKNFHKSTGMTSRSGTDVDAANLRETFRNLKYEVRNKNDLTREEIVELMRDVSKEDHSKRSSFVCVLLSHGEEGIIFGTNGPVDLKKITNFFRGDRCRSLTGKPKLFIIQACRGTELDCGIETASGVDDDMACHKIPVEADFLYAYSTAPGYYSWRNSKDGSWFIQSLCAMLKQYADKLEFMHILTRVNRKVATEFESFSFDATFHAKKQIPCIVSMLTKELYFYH
#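 Assay system: Autoprocessing-dead procaspase-3 D3A mutant enzyme; also added: Ac-DEVD-pNA; doses: one concentration, 8.5 µM nominal, 0.8% DMSO; times: 1 h compound preincubation, 2 h substrate hydrolysis at 25 °C; technique: 405 nm absorbance of p-nitroaniline, reads at 0 and 120 min; measure: % activation between DMSO and enzyme-spiked controls; repeats: single replicate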
# procasp7 counter – counter-screen: procaspase-7 (human) activation. P55210. recombinant procaspase-7, Ac-DEVD-pNA absorbance 405 nm; D23A/D198A/D206A triple mutant, cannot self-cleave; scale: DMSO 0, 5 µM enzyme 100. activation, % at 8.5 µM. 330,000 compounds, 0.093% hits. AID 463210;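 active = percent activation above the screen-wide mean plus 3 SD, cut at about 25% in these data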
#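 Assay system: Uncleavable procaspase-7 mutant enzyme | Input: 2 µM procaspase-7 mutant as dispensed | Timing: 1 h compound preincubation, 2 h substrate cleavage, 25 °C | Repeats: One well per compound | Control set: DMSO wells as 0%, DMSO with 5 µM added PC-7 as 100% | Technique: Epi-absorbance of released pNA at 405 nm, two timepoints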
# aDG glyco act – alpha-DG glycosylation activation | 360,000 compounds, 0.22% hits | activation, % at 10 µM | Pro5-aDG cells, alpha-DG glycosylation AlphaScreen (IIH6); 0% Pro5, 100% B10-LARGE cell signal;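 active = activation of at least 8% versus controls, or a plate z-score of at least 8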;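 also: Pro5 are CHO cells carrying HIG-tagged alpha-DG that lacks glycosylation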
# Hits are given with their value; 0 = inactive; - = no result shown. Only some compounds are listed: those with a hit (about 3.7% of all), similar ones and a draw of the others.
SMILES,GRIN3A LBD mod,MPTP block,procasp3 activ,procasp7 counter,aDG glyco act
Cc1cc(C(F)F)n2nc(C(=O)Nc3sc4c(c3C#N)CCC4)nc2n1,0,0,0,0,0
CCCc1ccc(C(O)c2ncc(-c3ccc(OC)cc3)[nH]2)cc1 (stereo unspecified),-,0,-,-,0
Cc1cc(C(=O)COc2cccnc2[N+](=O)[O-])c(C)n1Cc1cccs1,0,0,0,0,0
CCn1c2ccccc2c2cc(/C=N/NC(=O)c3ccc(O)cc3)ccc21,38,0,0,0,0
Cc1ccc2nc(SCC(=O)c3c(C)[nH]c4ccccc34)[nH]c2c1,11.8,0,0,0,0
Cc1cccc(C(=O)N[C@H](C(=O)Nc2cc(S(=O)(=O)N3CCCCC3)ccc2C)C(C)C)c1,0,0,0,0,0
Cn1ncc(Br)c1NC(=O)Nc1ccc(Cl)cc1,0,0,0,0,0
Cc1cccc(N/N=C(\C#N)S(=O)(=O)C(C)(C)C)c1,0,0,0,0,0
O=C(Nc1ccc(C2SCCS2)cc1)c1ccccc1,15,0,0,0,0
COc1ccc([C@H]2CC(=O)C=C(c3ccc(F)cc3OCc3ccccc3)C2)cc1OC,12,0,0,0,0
C[C@H](CO)N1C[C@H](C)[C@@H](CN(C)C(=O)Nc2ccccc2)Oc2c(NC(=O)Nc3ccc(C(F)(F)F)cc3)cccc2C1=O,28,0,0,0,0
COc1ccc(CNC(=O)C2(C)Cc3c(-c4cccc(NC(C)=O)c4)ccnc3O2)cc1OC (stereo unspecified),-,0,-,-,0
Cc1ccc2nc(SCC(=O)c3c[nH]c4ccccc34)[nH]c2c1,14.8,0,0,0,0
CC1(C)Oc2ccc3ccc(=O)oc3c2/C(=C/Nc2ccccn2)C1=O,15,0,0,0,0
Cc1cc(S(=O)(=O)NCc2ccccc2)ccc1OCC(=O)NCc1ccccn1,0,0,0,0,0
CCN1C(=O)[C@H]2[C@H]3CN=C(SCC(=O)c4ccccc4)N3[C@@](C)(C(=O)OC)[C@H]2C1=O,0,0,0,0,0
O=C(Nc1ccc(Nc2ccccc2)cc1)c1ccccc1,13,-,0,0,-
COc1ccc(C(C[N+](=O)[O-])c2c(C)[nH]n(-c3ccccc3)c2=O)cc1 (stereo unspecified),0,0,0,0,0
COC(=O)C1CCN(S(=O)(=O)CCNC(=O)c2ccccc2)CC1,-,0,-,-,0
Cc1cc(C)cc(NC(=O)CCNS(=O)(=O)c2cc(Br)cnc2N)c1,12,0,0,0,0
O=C(NCC1CC1)c1ccc(Nc2nc3ccc(Br)cc3[nH]2)cc1,28,0,0,0,0
COc1ccc(-c2nc(NC(=O)c3ccc(OCC(=O)Nc4ccc(F)cc4)c(OC)c3)sc2C)cc1,11,0,0,0,0
O=C(N/N=C/c1c(Cl)cccc1Cl)C(=O)NC1CC1,10,0,0,0,0
Nc1nc(N)c2sc3nc(C(F)(F)F)cc(C(F)(F)F)c3c2n1,31.9,0,0,0,0
CC(=O)N1CCN(c2ccc(NC(=O)c3ccc([N+](=O)[O-])cc3Cl)cc2)CC1,0,0,0,0,0
SMILES,GRIN3A LBD mod,MPTP block,procasp3 activ,procasp7 counter,aDG glyco act
O=[N+]([O-])c1ccc(N/N=C/c2ccc[nH]2)cc1,25,0,0,0,0
CC(=O)NC(NC(=S)Nc1ccc(C)cc1C)C(Cl)(Cl)Cl (stereo unspecified),0,0,0,0,0
CCOC(=O)c1ccc(S(=O)(=O)N2CCN(C(=O)c3cccc(S(=O)(=O)N4CC(C)OC(C)C4)c3)CC2)cc1 (stereo unspecified),0,0,-,-,0
O=C(COC(=O)C1CCCCC1)Nc1cccc(Br)c1,0,0,0,0,0
CCOc1ccc(S(=O)(=O)NNC(=O)c2cc3ccccc3o2)cc1,0,0,0,0,0
COc1cc(-c2nc(-c3ccc(NC(=O)c4ccc(Br)o4)cc3)no2)cc(OC)c1OC,21.4,0,0,0,0
